Laboratory results as given in article PMC9472799 (Biomacromolecules, 2022).

Key:
Type in all cases: biochemical
sickle hemoglobin (HbS) [1] = biological target: T1, sickle hemoglobin (HbS) (Homo sapiens, UniProt P68871+P69905, P68871:E7V); experiment: NMR binding
Summary of the method: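 HbS labelled at cysteine thiols with rhodamine red (donor) or Cy5 (acceptor) after TCEP reduction; free dye dialysed away. Donor and acceptor HbS mixed 1:5 at 25 μM. Incubated 2 h at room temperature with test compound at seven concentrations (0.1–1000 μM) or DMSO. Vacuum argon degassed 10 min to deoxygenate. Donor fluorescence lifetime read; FRET efficiency E = 1 − τDA/τD.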

sickle hemoglobin (HbS) [2] = biological target: T1, sickle hemoglobin (HbS); experiment: FLT-FRET dose response and DLS
sickle hemoglobin (HbS) [3] = biological target: T1, sickle hemoglobin (HbS); experiment: DLS oligomer size and FLT-FRET with purified deoxy-HbS

Compound `CN1C(=O)CCS(=O)(=O)C1c1ccc(Cl)cc1` (stereo not drawn) [chlormezanone] has an IC50 (sickle hemoglobin (HbS) [1]) greater than 100 µM.
`COc1ccc(-c2ccc(=N)n(CCCC(=O)O)n2)cc1` [gabazine] was tested, and the “FLT-FRET dose response and DLS (100 μM) with purified deoxy-HbS” value (sickle hemoglobin (HbS) [2]) was “all three compounds significantly decreased the oligomer size relative to control (and to the same extent as voxelotor)”.
`CC(C)n1nccc1-c1ncccc1COc1cccc(O)c1C=O` [voxelotor] was tested, and the “DLS oligomer size and FLT-FRET with purified deoxy-HbS” value (sickle hemoglobin (HbS) [3]) was “voxelotor (a compound that increases hemoglobin oxygen binding affinity), which dramatically reduced the mean oligomer size (Figure 1A)”.
